Measured values taken from ChEMBL document CHEMBL1125404 (J Med Chem, 1992).

How the values were obtained:
[1] = Half life at pH 7.4; assay type: ADME; details: buffer
[2] = target: Sodium/potassium-transporting ATPase; experiment: In vitro evaluation for its ability to inhibit the Na+/K+ ATPase at pH 7.4.; assay type: protein-complex assay, Canis lupus familiaris
Summary of the method: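 Dog kidney (Na+,K+)-ATPase (20 μg) incubated in 50 mmol/L HEPES pH 7.4 containing (mmol/L) 140 NaCl, 10 KCl, 3 ATP-Mg and 0.5 EDTA, with inhibitor at 0–300 μmol/L.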

[3] = target: Potassium-transporting ATPase (Oryctolagus cuniculus); experiment: In vitro evaluation for the inhibition of H+/K+ ATPase at pH < 3 in the gastric glands of isolated rabbit stomach.
[4] = t1/2 (pH 5); assay type: ADME
[5] = t1/2 (pH 3); assay type: ADME
[6] = pKa value (imidazole); assay type: physicochemical
Summary of the method: (§1)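 Measured spectrophotometrically at ambient temperature (25 °C).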

[7] = pKa value (pyridine); assay type: physicochemical; summary of the method: as §1
[8] = Half life at pH 7.4; Insoluble to measure; assay type: ADME; details: buffer
[9] = Half life at pH 5; Insoluble to measure; assay type: ADME; details: buffer
[10] = Half life at pH 3; Insoluble to measure; assay type: ADME; details: buffer

Row | SMILES | half-life [1] | -Log IC50 [2] | IC50 [3] | half-life [4] | half-life [5] | pKa [6] | pKa [7] | T1/2 [8] | T1/2 [9] | T1/2 [10]
1 | COc1ccnc(C[S+]([O-])c2nc3cc(OC(F)F)ccc3[nH]2)c1 (stereo unspecified) | 51 h | 4.3 | 1580 nM | 0.8 h | 0.167 h |  |  |  |  | 
2 | COc1cnc(C[S+]([O-])c2nc3cc(OC(F)(F)C(F)F)ccc3[nH]2)c(C)c1OC (stereo unspecified) | 43 h | 4.2 | 7940 nM | 6.8 h | 0.333 h |  |  |  |  | 
3 | COc1cnc(C[S+]([O-])c2nc3cc(OC(F)(F)C(F)F)ccc3[nH]2)cc1OC (stereo unspecified) | 140 h | < 3 | 20000 nM | 2.9 h | 0.317 h |  |  |  |  | 
4 | COc1cc(C[S+]([O-])c2nc3cc(OC(F)(F)C(F)F)ccc3[nH]2)ncc1C (stereo unspecified) | 18 h | 5.5 | 1260 nM | 0.2 h | 0.1 h | 8 | 4.95 |  |  | 
5 | COc1ccnc(C[S+]([O-])c2nc3cc(OCC(F)(F)F)ccc3[nH]2)c1OC (stereo unspecified) | > 200 h | 3.5 | 1000 nM | 7.6 h | 0.183 h | 8.52 | 3.9 |  |  | 
6 | COc1ccnc(C[S+]([O-])c2nc3cc(F)c(OC(F)F)cc3[nH]2)c1C (stereo unspecified) | 4 h | 4.7 | 3160 nM | 0.5 h | 0.133 h |  |  |  |  | 
7 | COc1ccnc(C[S+]([O-])c2nc3cc(OC(F)(F)C(F)F)ccc3[nH]2)c1 (stereo unspecified) | 63 h | 4.4 | 1260 nM | 0.8 h | 0.167 h | 7.91 | 4.25 |  |  | 
8 | COc1cc2[nH]c([S+]([O-])Cc3nccc(OC)c3C)nc2cc1OC(F)F (stereo unspecified) | 11 h | 5 | 1580 nM | 0.2 h | 0.1 h | 8.31 | 4.96 |  |  | 
9 | COc1cnc(C[S+]([O-])c2nc3cc(OC(F)F)ccc3[nH]2)c(C)c1OC (stereo unspecified) | 60 h | 4.6 | 2510 nM | 3.7 h | 0.2 h | 8.35 | 3.73 |  |  | 
10 | COc1ccnc(C[S+]([O-])c2nc3cc(OC(F)F)ccc3[nH]2)c1C (stereo unspecified) | 3 h | 5.2 | 631 nM | 0.17 h | 0.0833 h |  |  |  |  | 
11 | COc1ccnc(C[S+]([O-])c2nc3cc4c(cc3[nH]2)OC(F)(F)O4)c1C (stereo unspecified) |  | 4.6 | 1000 nM | 0.5 h | 0.167 h | 7.93 | 4.73 | Insoluble to measure |  | 
12 | COc1ccnc(C[S+]([O-])c2nc3cc(OC(F)(F)C(F)F)ccc3[nH]2)c1C (stereo unspecified) |  | 5.5 | 398 nM | 0.3 h | 0.0833 h |  |  | Insoluble to measure |  | 
13 | COc1ccnc(C[S+]([O-])c2nc3cc(OC(F)(F)C(F)F)ccc3[nH]2)c1OC (stereo unspecified) | 160 h | 3.8 | 5010 nM | 3.6 h | 0.3 h | 8.08 | 3.86 |  |  | 
14 | COc1cnc(C[S+]([O-])c2nc3cc4c(cc3[nH]2)OC(F)(F)O4)c(C)c1OC (stereo unspecified) |  | < 3 | 15800 nM |  |  |  |  | Insoluble to measure | Insoluble to measure | Insoluble to measure
15 | COc1cc2[nH]c([S+]([O-])Cc3nccc(OC)c3OC)nc2cc1OC(F)F (stereo unspecified) | 800 h | 3.6 | 3980 nM | 2.1 h | 0.25 h |  |  |  |  | 
16 | COc1cnc(C[S+]([O-])c2nc3cc4c(cc3[nH]2)OC(F)(F)O4)cc1OC (stereo unspecified) |  | < 3 | 63100 nM |  |  |  |  | Insoluble to measure | Insoluble to measure | Insoluble to measure
17 | COc1cnc(C[S+]([O-])c2nc3cc(OC(F)F)ccc3[nH]2)cc1OC (stereo unspecified) | > 200 h | < 3.5 | 31600 nM | 2.1 h | 0.283 h | 8.03 | 3.75 |  |  | 
18 | COc1ccnc(C[S+]([O-])c2nc3cc4c(cc3[nH]2)OC(F)(F)O4)c1OC (stereo unspecified) | > 200 h | 3.6 | 2510 nM | 6 h | 0.633 h | 7.97 | 3.84 |  |  | 
19 | COc1ccnc(C[S+]([O-])c2nc3cc(F)c(OC(F)F)cc3[nH]2)c1OC (stereo unspecified) | 150 h | 3.4 | 7940 nM | 8.3 h | 0.433 h | 7.76 | 3.76 |  |  | 
20 | COc1ccnc(C[S+]([O-])c2nc3cc(OCC(F)(F)F)ccc3[nH]2)c1C (stereo unspecified) | 5 h | 5.4 | 794 nM | 0.15 h | 0.0833 h | 8.51 | 4.97 |  |  | 
21 | COc1c(C)cnc(C[S+]([O-])c2nc3cc(OC(F)F)ccc3[nH]2)c1C (stereo unspecified) | 15 h | 4.4 | 501 nM | 1.9 h | 0.2 h | 8.23 | 4.16 |  |  | 
22 | COc1ccnc(C[S+]([O-])c2nc3cc4c(cc3[nH]2)OC(F)(F)O4)c1 (stereo unspecified) |  | < 3.5 | 2510 nM | 1.4 h | 0.333 h | 7.92 | 4.29 | Insoluble to measure |  | 
23 | COc1cnc(C[S+]([O-])c2nc3cc(OCC(F)(F)F)ccc3[nH]2)c(C)c1OC (stereo unspecified) | 130 h | 4.3 | 2510 nM | 3.3 h | 0.167 h | 8.61 | 3.72 |  |  | 
24 | Cc1c(OCC(F)(F)F)ccnc1C[S+]([O-])c1nc2ccccc2[nH]1 (stereo unspecified) [LANSOPRAZOLE] | 40 h | 4.4 |  | 1.1 h | 0.0667 h | 8.78 | 4.01 |  |  | 
25 | COc1ccc2[nH]c([S+]([O-])Cc3ncc(C)c(OC)c3C)nc2c1 (stereo unspecified) [OMEPRAZOLE] | 80 h | 4.5 |  | 1 h | 0.0667 h | 8.98 | 4.13 |  |  | 
26 | COc1ccnc(C[S+]([O-])c2nc3cc(OC(F)F)ccc3[nH]2)c1OC (stereo unspecified) [PANTOPRAZOLE] | 130 h | 3.7 |  | 3 h | 0.15 h | 8.19 | 3.92 |  |  | 
